Assay outcomes (PubChem)
STAT3 blocker: inhibitors of IL-6 induced STAT3 signaling | inhibition, % at 5.5 µM | actives 0.89% (n = 190,000) | U3A cells, IL-6 STAT3-luciferase reporter, luminescence; host cell line lacks STAT1 | AID 862;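 active = inhibition above the mean inhibition across all screened compounds plus 3 SD, cut at about 44% in these data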
STAT3 activator: activators of IL-6 induced STAT3 signaling; U3A cells, IL-6 STAT3-luciferase reporter, luminescence; 100% = signal with IL-6 EC80 alone; activation (% of control), % at 5.6 µM; actives 0.91% (n = 190,000);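 active = activation above the screen-wide mean of compound activation plus 3 SD, cut at about 130% in these data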
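Material: STAT3-luciferase reporter U3A cells. Controls: IL-6-treated wells, 100% activation. Read-out: % activation versus median of IL-6-stimulated wells. Probe or stimulus: IL-6 stimulus at 33 ng/mL final. Timing: compound 1 h, then IL-6 6 h at 37 °C. Signal: reporter luminescence signal.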
STAT1 act: increases IFN-gamma driven STAT1 reporter signal | NIH 3T3 STAT1-luciferase reporter, luminescence; 100% = IFN-gamma alone, no compound | activation (% of control), % at 5.5 µM | actives 2.6% (n = 200,000);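 active = activation above the screen-wide mean activation plus 3 SD, cut at about 130% in these data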
STAT1 inh: inhibitors of IFN-gamma induced STAT1 signaling; NIH 3T3 STAT1-luciferase reporter, luminescence; actives 0.35% (n = 200,000); inhibition, % at 5.5 µM;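 active = inhibition above a set limit, the mean inhibition across all tested compounds plus 3 SD, cut at about 34% in these data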
APP 5'UTR act: APP 5'UTR luciferase reporter activation; SH-SY5Y APP 5'UTR luciferase reporter, luminescence; zero percent = DMSO vehicle wells; activation, % at 2 µM; actives 1% (n = 190,000); AID 1276;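 active = activation above a set limit, based on mean plus 3 SD of controls, cut at about 140% in these data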
NF-kB neuron act: raises NF-kB expression in human neuronal cells | fold change at 12.5 µM | actives 1.6% (n = 190,000) | NF-kB reporter expression; active compounds read high; in the data active = fold change above about 3.3
A number is an active result. A selection: hits, their analogues and other compounds. The true share with any hit is near 4.9%.

How did Fc1cc(F)c2nc(Nc3nc4cc5c(cc4s3)OCO5)sc2c1 do in these assays?
STAT3 blocker: inactive; STAT3 activator: inactive; STAT1 act: inactive; STAT1 inh: inactive; APP 5'UTR act: inactive; NF-kB neuron act: inactive

How did Cc1cccc2c1-c1sc(C(=O)Nc3cccc([N+](=O)[O-])c3C)cc1CO2 do in these assays?
STAT3 blocker: inactive; STAT3 activator: inactive; STAT1 act: inactive; STAT1 inh: inactive; APP 5'UTR act: inactive; NF-kB neuron act: inactive

What do the screens show for `CC(C)N1CCC2(CC1)N=C(c1ccc3c(c1)OCO3)CC(c1cc(Cl)ccc1O)N2` (configuration not stated)?
STAT3 blocker: inactive; STAT3 activator: inactive; STAT1 act: inactive; STAT1 inh: inactive; APP 5'UTR act: inactive; NF-kB neuron act: 4.7

Results for COc1cccc2c1OCC(CN1CCN(CCC(C)C)C(CCO)C1)=C2 (configuration not stated) ?
STAT3 blocker: inactive; STAT3 activator: inactive; STAT1 act: inactive; STAT1 inh: inactive; APP 5'UTR act: inactive; NF-kB neuron act: inactive

What do the screens show for `C=CCn1c(C)cc(C2=NNC(=NCc3ccccc3)SC2)c1C`?
STAT3 blocker: inactive; STAT3 activator: inactive; STAT1 act: inactive; STAT1 inh: inactive; APP 5'UTR act: 139; NF-kB neuron act: inactive

What do the screens show for `O=C(Nc1cccnc1Cl)c1cc(-c2ccco2)on1`?
STAT3 blocker: inactive; STAT3 activator: inactive; STAT1 act: inactive; STAT1 inh: inactive; APP 5'UTR act: inactive; NF-kB neuron act: inactive

Results for O=C(Cc1cccs1)Nc1nc2c(ccc3ccccc32)s1 ?
STAT3 blocker: inactive; STAT3 activator: 158.8; STAT1 act: inactive; STAT1 inh: inactive; APP 5'UTR act: inactive; NF-kB neuron act: inactive

Results for CC(=O)Nc1ccc(Nc2ncnc3c2cnn3-c2cccc(C)c2)cc1 ?
STAT3 blocker: inactive; STAT3 activator: inactive; STAT1 act: 144; STAT1 inh: inactive; APP 5'UTR act: inactive; NF-kB neuron act: inactive

How did COCC(C)n1c(C)cc(C(=O)COC(=O)c2n[nH]c3ccccc23)c1C (configuration not stated) do in these assays?
STAT3 blocker: inactive; STAT3 activator: inactive; STAT1 act: inactive; STAT1 inh: inactive; APP 5'UTR act: 143; NF-kB neuron act: inactive

What do the screens show for `COc1ccc(Nc2nccc(N(C)C)c2C#N)cc1`?
STAT3 blocker: inactive; STAT3 activator: inactive; STAT1 act: inactive; STAT1 inh: inactive; APP 5'UTR act: inactive; NF-kB neuron act: inactive

Results for COc1ccc(-c2csc(=Nc3c(C)n(C)n(-c4ccccc4)c3=O)n2C(C)(C)C)cc1 ?
STAT3 blocker: inactive; STAT3 activator: inactive; STAT1 act: inactive; STAT1 inh: inactive; APP 5'UTR act: inactive; NF-kB neuron act: inactive

What do the screens show for `COCCn1c(C)cc(C(=O)COC(=O)c2cncc(Br)c2)c1C`?
STAT3 blocker: inactive; STAT3 activator: inactive; STAT1 act: 136; STAT1 inh: inactive; APP 5'UTR act: inactive; NF-kB neuron act: inactive

How did Cc1ccc(NC(=O)CCn2cnc3ccccc3c2=O)cc1Cl do in these assays?
STAT3 blocker: inactive; STAT3 activator: inactive; STAT1 act: 131; STAT1 inh: inactive; APP 5'UTR act: inactive; NF-kB neuron act: inactive

What do the screens show for `COc1ccc(-n2cnc3sc(-c4ccccc4)cc3c2=O)cc1`?
STAT3 blocker: inactive; STAT3 activator: inactive; STAT1 act: 149.4; STAT1 inh: inactive; APP 5'UTR act: inactive; NF-kB neuron act: 3.48

Results for Cn1cccc1-c1cc(C(=O)N2CCc3c([nH]c4ccccc34)C2c2ccccn2)[nH]n1 (configuration not stated) ?
STAT3 blocker: inactive; STAT3 activator: inactive; STAT1 act: inactive; STAT1 inh: inactive; APP 5'UTR act: inactive; NF-kB neuron act: inactive

How did CCn1cnc2cc(NCc3ccc(C)cc3)ccc21 do in these assays?
STAT3 blocker: inactive; STAT3 activator: inactive; STAT1 act: 136; STAT1 inh: inactive; APP 5'UTR act: inactive; NF-kB neuron act: inactive

What do the screens show for `c1ccc2sc(NCC3CCCO3)nc2c1` (configuration not stated)?
STAT3 blocker: inactive; STAT3 activator: inactive; STAT1 act: 136; STAT1 inh: inactive; APP 5'UTR act: inactive; NF-kB neuron act: inactive

What do the screens show for `O=C(/C=C/Sc1ccccc1)c1ccccc1`?
STAT3 blocker: inactive; STAT3 activator: inactive; STAT1 act: inactive; STAT1 inh: inactive; APP 5'UTR act: inactive; NF-kB neuron act: 5.22

How did Cc1ccccc1NC(=O)C1Cc2ccccc2C(=O)O1 (configuration not stated) do in these assays?
STAT3 blocker: inactive; STAT3 activator: inactive; STAT1 act: inactive; STAT1 inh: inactive; APP 5'UTR act: inactive; NF-kB neuron act: 3.32

How did CSc1cccc(CN2CCN(CCC(C)C)C(CCO)C2)c1 (configuration not stated) do in these assays?
STAT3 blocker: inactive; STAT3 activator: inactive; STAT1 act: inactive; STAT1 inh: inactive; APP 5'UTR act: inactive; NF-kB neuron act: inactive
